Source: ChEMBL document CHEMBL4033612, “The Bibenzyl Canniprene Inhibits the Production of Pro-Inflammatory Eicosanoids and Selectively Accumulates in Some Cannabis sativa Strains” (J Nat Prod, 2017)
Activity calls are given as the source filed them. The rule behind the calls is not given here.

Key:
[1] = target: T1, Prostaglandin E synthase (Homo sapiens) (UniProt O14684); assay: Inhibition of mPGES-1 in interleukin-1 beta-stimulated human A549 cells microsomal membranes up to 10 uM assessed as reduction in conversion of PGH2 to PGE2 pre-incubated for 15 mins followed by PGH2 substrate addition measured after 1 min by RP-HPLC method; format: cell-based
T1 sequence (whole entry): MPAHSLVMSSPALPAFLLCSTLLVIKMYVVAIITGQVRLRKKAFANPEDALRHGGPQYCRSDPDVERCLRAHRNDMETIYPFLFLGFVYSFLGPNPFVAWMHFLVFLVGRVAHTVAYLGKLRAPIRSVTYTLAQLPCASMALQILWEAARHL
Procedure, shortened: (§1)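 A549 cells treated with 1 ng/mL IL-1β for 48 h, sonicated, and microsomes isolated at 174000g. Membranes were diluted in 0.1 M potassium phosphate pH 7.4 with 2.5 mM glutathione and given compound or vehicle for 15 min at 4 °C. PGH2 was added and the reaction ran 1 min at 4 °C, then was stopped with FeCl2/citric acid containing 11β-PGE2 internal standard. PGE2 was taken by SPE and measured by RP-HPLC. IC50 by linear interpolation.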

[2] = target: T2, Polyunsaturated fatty acid 5-lipoxygenase (Homo sapiens) (UniProt P09917); assay: Inhibition of human recombinant 5-lipoxygenase expressed in Escherichia coli MV1190 up to 10 uM pre-incubated for 10 mins before arachidonic acid substrate addition and measured after 10 mins by RP-HPLC method
T2 sequence (whole entry): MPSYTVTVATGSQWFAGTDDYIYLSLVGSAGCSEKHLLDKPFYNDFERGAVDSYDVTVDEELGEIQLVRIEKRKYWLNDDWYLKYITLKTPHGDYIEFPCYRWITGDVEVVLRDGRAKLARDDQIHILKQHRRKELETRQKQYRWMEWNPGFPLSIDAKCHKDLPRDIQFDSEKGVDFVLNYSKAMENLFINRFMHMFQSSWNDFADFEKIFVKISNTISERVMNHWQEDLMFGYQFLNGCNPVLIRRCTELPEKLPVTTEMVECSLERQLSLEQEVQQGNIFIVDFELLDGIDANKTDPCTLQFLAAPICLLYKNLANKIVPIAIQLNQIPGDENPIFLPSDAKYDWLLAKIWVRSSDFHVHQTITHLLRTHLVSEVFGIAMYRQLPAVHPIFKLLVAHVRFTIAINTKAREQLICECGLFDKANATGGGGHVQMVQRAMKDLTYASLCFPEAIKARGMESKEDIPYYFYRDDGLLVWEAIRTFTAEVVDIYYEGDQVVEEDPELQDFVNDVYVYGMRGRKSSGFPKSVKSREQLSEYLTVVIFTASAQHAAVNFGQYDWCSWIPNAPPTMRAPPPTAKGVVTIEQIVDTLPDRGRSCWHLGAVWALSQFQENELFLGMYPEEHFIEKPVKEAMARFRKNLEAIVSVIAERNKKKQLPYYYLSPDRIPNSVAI
Procedure, shortened: (§2)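 5-LO expressed at 27 °C in transformed E. coli, lysed, sonicated, spun at 40000g; supernatant partially purified on ATP-agarose and used at once. Enzyme diluted in ice-cold PBS with 1 mM EDTA and 1 mM ATP, preincubated with compound 10 min at 4 °C, warmed 30 s at 37 °C. Reaction started with 2 mM CaCl2 plus 20 μM AA, 10 min at 37 °C, stopped with methanol. Products analysed by RP-HPLC. IC50 by linear interpolation around 50% activity.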

[3] = target: T3, Polyunsaturated fatty acid 5-lipoxygenase (Homo sapiens, UniProt P09917); assay: (§3) Inhibition of human recombinant 5-lipoxygenase expressed in Escherichia coli MV1190 pre-incubated for 10 mins before arachidonic acid substrate addition and measured after 10 mins by RP-HPLC method; procedure, shortened: as §2
T3 sequence (P09917 whole entry): T2 sequence (whole entry)

[4] = target: T4, Prostaglandin E synthase (Homo sapiens, UniProt O14684); assay: (§4) Inhibition of mPGES-1 in interleukin-1 beta-stimulated human A549 cells microsomal membranes assessed as reduction in conversion of PGH2 to PGE2 pre-incubated for 15 mins followed by PGH2 substrate addition measured after 1 min by RP-HPLC method; format: cell-based; procedure, shortened: as §1
T4 sequence (O14684 whole entry): T1 sequence (whole entry)

[5] = target: T2, Polyunsaturated fatty acid 5-lipoxygenase (Homo sapiens); assay: as §3; procedure, shortened: as §2
[6] = target: T1, Prostaglandin E synthase (Homo sapiens); assay: as §4; format: cell-based; procedure, shortened: as §1

Row | inhibition [1] | inhibition [2] | IC50 [3] [nM] | IC50 [4] [nM] | inhibition [5] | inhibition [6] | SMILES
1 | inactive | inactive | – | – | – | – | COc1cc(O)c2c(c1)CCC21CCC(O)CC1 (stereo not given)
2 | – | – | 1300 | 1800 | – | – | COc1cc(-c2cc(=O)c3c(O)c(C/C=C(\C)CCC=C(C)C)c(O)cc3o2)ccc1O
3 | – | – | 400 | 10000 | Dose-dependent effect | Dose-dependent effect | COc1cc(O)cc(CCc2ccc(OC)c(O)c2CC=C(C)C)c1
4 | inactive | – | 9300 | – | – | – | COc1cc(O)c2c(c1)CCC21C=CC(=O)CC1 (stereo not given)
